Results published in ChEMBL document CHEMBL4325910, “Design and synthesis of rosiglitazone-ferulic acid-nitric oxide donor trihybrids for improving glucose tolerance” (Eur J Med Chem, 2019).
The source made the active and inactive calls. No cut-off for these calls is given here.

Legend:
[1] = Metabolic stability in simulated gastric fluid at pH 1.5 measured after 16 hrs by HPLC analysis; assay type: ADME; details: read-out: Stability
How it was run: (§1)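 Gastric fluid was 1% pepsin in water, pH 1.5. Intestinal fluid was 1% trypsin with 0.68% KH2PO4, pH 6.8. Compound (100 mM DMSO stock) was diluted 1:1000 into each, in triplicate. Incubation was at 37 °C for 0, 2, 4, 6, 16 or 24 h. Acetonitrile (3 volumes) stopped it, then HPLC at 254 nm.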

[2] = system: 3T3-L1; test: Induction of GSH level in TNF-alpha-induced insulin resistant mouse 3T3L1 cells at 3 to 10 uM after 48 hrs; assay type: functional, cell-based
How it was run: (§2)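 3T3-L1 preadipocytes were differentiated, and mature adipocytes made insulin resistant with TNF-α (4 ng/mL) daily for 4 days. Cells were then treated in triplicate for 48 h, with or without 20 μM C-PTIO. Lysate GSH, SOD and MDA were measured with kits. Three experiments, mean ± SD.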

[3] = Metabolic stability in simulated gastric fluid at pH 1.5 measured after 2 hrs by HPLC analysis; assay type: ADME; details: read-out: Stability; how it was run: as §1
[4] = Metabolic stability in simulated gastric fluid at pH 1.5 measured immediately after compound addition by HPLC analysis; assay type: ADME; details: read-out: Stability; how it was run: as §1
[5] = system: Platelet; test: Antiplatelet activity in platelet rich plasma (unknown origin) assessed as inhibition of ADP-induced platelet aggregation at 0.4 mM relative to control; assay type: functional
[6] = Metabolic stability in human liver microsomes after 6 hrs in presence of NADPH by HPLC analysis; assay type: ADME, Microsome; details: read-out: Stability
How it was run: (§3)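 Compound (100 mM DMSO stock) was added in triplicate to 0.1 M phosphate buffer pH 7.4 with 3.3 mM MgCl2 and human liver microsomes, then preincubated 5 min at 37 °C. NADPH (1.3 mM stock) was added and incubation continued 0, 0.5, 1, 2 or 6 h. Acetonitrile quench, then HPLC at 254 nm.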

[7] = system: Mus musculus; test: Antidiabetic activity in spontaneous db/db BKS.Cg-Dock7m +/+ Leprdb/J mouse assessed as decrease in blood glucose AUC at 10 to 20 mg/kg, po administered as daily dose via gavage for 18 days measured on day 12 up to 120 mins post glucose challenge by oral glucose tolerance test; assay type: functional, organism-based
How it was run: (§4)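 Male db/db mice (BKS.Cg-Dock7m +/+ Leprdb/J), 6 weeks old on purchase, randomized, n=8 per group. Dosed by gavage in 0.5% CMC-Na daily for 18 consecutive days. Vehicle-dosed db/db and C57BL/6 mice served as model and control. Fasting glucose was read by glucometer every three days. On day 12, after an overnight fast, 2 g/kg glucose was given orally. Blood glucose was read at 0–120 min and AUC calculated. Mean ± SEM.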

[8] = Metabolic stability in simulated intestinal fluid at pH 6.8 measured immediately after compound addition by HPLC analysis; assay type: ADME; details: read-out: Stability; how it was run: as §1
[9] = system: Mus musculus; test: Cardioprotective activity in db/db BKS.Cg-Dock7m +/+ Leprdb/J mouse assessed as decrease in serum cTnI level administered po as daily dose via gavage for 18 days by ELISA; assay type: functional, organism-based
How it was run: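 db/db mice were gavaged daily for 18 days in 0.5% CMC-Na, with vehicle-treated model and C57BL/6 control groups. Tail vein blood was collected and serum TNF-α and cTnI measured by commercial ELISA kits. Six individual experiments, mean ± SD, one-way ANOVA.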

[10] = system: Platelet; test: Antiplatelet activity in platelet rich plasma (unknown origin) assessed as inhibition of arachidonic acid-induced platelet aggregation at 0.8 mM relative to control; assay type: functional
[11] = system: Platelet; test: Antiplatelet activity in platelet rich plasma (unknown origin) assessed as inhibition of arachidonic acid-induced platelet aggregation at 0.1 mM relative to control; assay type: functional
[12] = Metabolic stability in human liver microsomes after 1 hrs in presence of NADPH by HPLC analysis; assay type: ADME, Microsome; details: read-out: Stability; how it was run: as §3
[13] = system: Mus musculus; test: Effect on lipid metabolism in spontaneous db/db BKS.Cg-Dock7m +/+ Leprdb/J mouse assessed as increase in serum HDL level at 27 umol/kg, po administered as daily dose via gavage for 18 days; assay type: functional, organism-based
How it was run: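 db/db mice were gavaged daily for 18 days in 0.5% CMC-Na (n=8 per group), with a vehicle model group. On day 19, blood was collected and serum prepared by centrifugation. Serum triglyceride and HDL were then measured.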

[14] = system: Platelet; test: Antiplatelet activity in platelet rich plasma (unknown origin) assessed as inhibition of ADP-induced platelet aggregation at 0.2 mM relative to control; assay type: functional
[15] = system: 3T3-L1; test: Inhibition of ROS production in TNF-alpha-induced insulin resistant mouse 3T3L1 cells at 3 to 10 uM after 48 hrs by DCFH-DA dye-based fluorescence assay; assay type: functional, cell-based
[16] = system: Platelet; test: Antiplatelet activity in platelet rich plasma (unknown origin) assessed as inhibition of ADP-induced platelet aggregation at 1.6 mM relative to control; assay type: functional
[17] = system: Platelet; test: Antiplatelet activity in platelet rich plasma (unknown origin) assessed as inhibition of arachidonic acid-induced platelet aggregation at 0.05 mM relative to control; assay type: functional
[18] = Metabolic stability in simulated intestinal fluid at pH 6.8 measured after 16 hrs by HPLC analysis; assay type: ADME; details: read-out: Stability; how it was run: as §1
[19] = Metabolic stability in simulated intestinal fluid at pH 6.8 measured after 6 hrs by HPLC analysis; assay type: ADME; details: read-out: Stability; how it was run: as §1
[20] = Metabolic stability in simulated gastric fluid at pH 1.5 measured after 24 hrs by HPLC analysis; assay type: ADME; details: read-out: Stability; how it was run: as §1
[21] = system: 3T3-L1; test: Inhibition of MDA level in TNF-alpha-induced insulin resistant mouse 3T3L1 cells at 3 to 10 uM after 48 hrs; assay type: functional, cell-based
[22] = Metabolic stability in Sprague-Dawley rat plasma after 0.5 hrs by HPLC analysis; assay type: ADME, cell-free
How it was run: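 Compound (100 μM final; 100 mM DMSO stock diluted 1:1000) was incubated in triplicate in SD rat plasma at 37 °C with shaking for 0–24 h. Acetonitrile (3 volumes) was added, samples centrifuged and supernatants run on HPLC. Gradient was ammonium acetate pH 3.5/acetonitrile, 1.0 mL/min, detection at 254 nm.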

[23] = system: Platelet; test: Antiplatelet activity in platelet rich plasma (unknown origin) assessed as inhibition of arachidonic acid-induced platelet aggregation at 16 mM relative to control; assay type: functional
[24] = Toxicity in spontaneous db/db BKS.Cg-Dock7m +/+ Leprdb/J mouse assessed as reduction in serum hematocrit value at 27 umol/kg, po administered as daily dose via gavage treated for 18 days; assay type: organism-based; details: in vivo, 432 h
[25] = system: Mus musculus; test: Antidiabetic activity in spontaneous db/db BKS.Cg-Dock7m +/+ Leprdb/J mouse assessed as decrease in blood glucose AUC at 10 mg/kg, po administered as daily dose via gavage for 18 days measured on day 12 up to 120 mins post glucose challenge by oral glucose tolerance test; assay type: functional, organism-based; how it was run: as §4
[26] = system: 3T3-L1; test: Induction of superoxide dismutase level in TNF-alpha-induced insulin resistant mouse 3T3L1 cells at 10 uM after 48 hrs; assay type: functional, cell-based; how it was run: as §2
[27] = system: 3T3-L1; test: Inhibition of ROS production in TNF-alpha-induced insulin resistant mouse 3T3L1 cells at 10 uM after 48 hrs by DCFH-DA dye-based fluorescence assay; assay type: functional, cell-based
[28] = Metabolic stability in Sprague-Dawley rat plasma after 24 hrs by HPLC analysis
[29] = system: Platelet; test: Antiplatelet activity in platelet rich plasma (unknown origin) assessed as inhibition of ADP-induced platelet aggregation at 8 mM relative to control; assay type: functional

## CCN(CC)/[N+]([O-])=N/OCOC(=O)/C=C/c1ccc(OC(=O)OCN2C(=O)SC(Cc3ccc(OCCN(C)c4ccccn4)cc3)C2=O)c(OC)c1 (centres undefined)
[1]
  remaining at 16 h: 86.6%
[2]
  Activity: Active
[3]
  remaining at 2 h: 99.8%
[4]
  remaining at 0 h: 100%
[5]
  inhibition at 400 µM: 18.8%
[6]
  remaining at 6 h: 82%
[7]
  Activity: Active
[8]
  remaining at 0 h: 100%
[9]
  Activity: Dose-dependent effect
[10]
  inhibition at 800 µM: 51.6%
[11]
  inhibition at 100 µM: 21.6%
[12]
  remaining at 1 h: 89.9%
[13]
  Activity: Active
[14]
  inhibition at 200 µM: 9.9%
[15]
  inhibition: Active
[16]
  inhibition at 1600 µM: 47%
[17]
  inhibition at 50 µM: 9.2%
[18]
  remaining at 16 h: 85.8%
[19]
  remaining at 6 h: 87.6%
[20]
  remaining at 24 h: 82.6%
[21]
  inhibition: Active

## CN(CCOc1ccc(CC2SC(=O)NC2=O)cc1)c1ccccn1 (centres undefined) [ROSIGLITAZONE]
[22]
  Stability: 20%
[23]
  inhibition at 16000 µM: 67.2%
[24]
  Activity: Toxic
[25]
  Activity: Active
[26]
  Activity: Active
[27]
  inhibition: Active
[28]
  Stability: 39%
[29]
  inhibition at 8000 µM: 64%
